From article PMC2948583 (Journal of proteome research, 2010)

Tests used:
whole saliva proteases = test: Proteolysis of purified statherin in pooled whole saliva; assay type: in vitro ADME, human; details: WS boiled to abolish protease activities; statherin 400 µg/ml; 37°C; RP-HPLC
Procedure, shortened: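 Pooled Parafilm-stimulated whole saliva from four healthy donors, boiled to abolish protease activity. Statherin, purified from parotid secretion by zinc precipitation and RP-HPLC, added to 400 µg/ml final. Incubated at 37°C and sampled at 0, 10, 30, 60 and 90 min. Aliquots boiled 10 min, diluted in 0.1% TFA, and run on analytical C-18 RP-HPLC (0–55% buffer B over 74 min). Intact statherin peak integrated.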

[1] = system: whole saliva supernatant proteases; test: Proteolysis of purified statherin in pooled whole saliva supernatant; assay type: in vitro ADME, human; details: WSS boiled to abolish protease activities; statherin 400 µg/ml; 37°C; RP-HPLC
Procedure, shortened: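 Supernatant from pooled stimulated whole saliva (14,000 × g, 20 min, 4°C), boiled to abolish protease activity. Parotid-derived purified statherin added to 400 µg/ml final. Incubated at 37°C and sampled at 0, 1, 3, 5 and 7 h. Aliquots boiled 10 min, diluted in 0.1% TFA, and analysed by analytical C-18 RP-HPLC (0–55% of 80% acetonitrile/0.1% TFA over 74 min). Intact statherin peak area integrated.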

statherin (DSSEEKFLRRIGRFGYGYGPYQPVPEQPLYPQPYQPQYQQYTF; UniProt P02808 20-62, looked up)
Stability of statherin in boiled WS (control) (whole saliva proteases): remained intact | Stability of statherin in boiled WSS (control) [1]: remained intact
